Data from ChEMBL document CHEMBL4371102, “Tricholopardins A and B, Anti-inflammatory Terpenoids from the Fruiting Bodies of Tricholoma pardinum” (J Nat Prod, 2019).
Peptide text beside a SMILES is read from it. * marks the point of attachment. Cbz = O=C(OCc1ccccc1)*

Tests used:
THP-1 [1] = test: Anti-inflammatory activity against human THP1 cells assessed as inhibition of LPS-stimulated TNFalpha production preincubated for 30 mins followed by LPS addition and measured after 24 hrs by ELISA; assay type: functional, cell-based
Method in brief: (§1)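 Cells kept at 37 °C in 5% CO2 with 10% heat-inactivated FBS and 1% penicillin: RAW264.7 in DMEM, THP-1 in RPMI 1640. Cells were pretreated 30 min with compound (2.5–20 μM, from DMSO solution) or dexamethasone (5 μM, positive control), then stimulated with LPS 1 μg/mL for 24 h. Supernatant TNF-α, IL-1β and PGE2 were measured by ELISA. Mean ± SD, n = 3; one-way ANOVA with Dunnett's T3 and two-tailed t test.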

THP-1 [2] = test: Anti-inflammatory activity against human THP1 cells assessed as inhibition of LPS-stimulated IL-1beta production at 20 uM preincubated for 30 mins followed by LPS addition and measured after 24 hrs by ELISA relative to control; assay type: functional; method in brief: as §1
RAW264.7 [3] = test: Anti-inflammatory activity against mouse RAW264.7 cells assessed as inhibition of LPS-stimulated TNFalpha production at 20 uM preincubated for 30 mins followed by LPS addition and measured after 24 hrs by ELISA relative to control; assay type: functional; method in brief: as §1
RAW264.7 [4] = test: Anti-inflammatory activity against mouse RAW264.7 cells assessed as inhibition of LPS-stimulated PGE2 production at 20 uM preincubated for 30 mins followed by LPS addition and measured after 24 hrs by ELISA relative to control; assay type: functional; method in brief: as §1
THP-1 [5] = test: Anti-inflammatory activity against human THP1 cells assessed as inhibition of LPS-stimulated TNFalpha production at 20 uM preincubated for 30 mins followed by LPS addition and measured after 24 hrs by ELISA relative to control; assay type: functional; method in brief: as §1
THP-1 [6] = test: Anti-inflammatory activity against human THP1 cells assessed as inhibition of LPS-stimulated PGE2 production preincubated for 30 mins followed by LPS addition and measured after 24 hrs by ELISA; assay type: functional, cell-based; method in brief: as §1
RAW264.7 [7] = test: Anti-inflammatory activity against mouse RAW264.7 cells assessed as inhibition of LPS-stimulated IL-1beta production at 20 uM preincubated for 30 mins followed by LPS addition and measured after 24 hrs by ELISA relative to control; assay type: functional; method in brief: as §1
[8] = Cytotoxicity against mouse RAW264.7 cells assessed as cell viability up to 20 uM by MTS assay relative to control; assay type: cell-based; details: read-out: Activity
Method in brief: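 RAW264.7 macrophages were grown in DMEM with 10% heat-inactivated FBS and 1% penicillin (37 °C, 5% CO2), detached with trypsin-EDTA and seeded in 96-well plates. At 80% confluence they were treated with compound at 2.5–20 μM (dissolved in DMSO). Viability was read by MTS following the kit instructions.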

RAW264.7 [9] = test: Anti-inflammatory activity against mouse RAW264.7 cells assessed as inhibition of LPS-stimulated NO production after 18 hrs by Griess reagent based assay; assay type: functional, cell-based; details: RAW264.7, 18 h
Method in brief: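 RAW264.7 cells were seeded at 2 × 10^5 cells/well in RPMI 1640 with 10% FBS (37 °C, 5% CO2) and preincubated 24 h. They were then exposed 18 h to serial dilutions up to 25 μM (DMSO stock diluted in medium) with LPS 1 μg/mL. Supernatant was mixed 1:1 with Griess reagent for 5 min, and absorbance was read at 570 nm, in triplicate. MG-132 served as positive control.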

RAW264.7 [10] = test: Anti-inflammatory activity against mouse RAW264.7 cells assessed as inhibition of LPS-stimulated PGE2 production preincubated for 30 mins followed by LPS addition and measured after 24 hrs by ELISA; assay type: functional, cell-based; method in brief: as §1
THP-1 [11] = test: Anti-inflammatory activity against human THP1 cells assessed as inhibition of LPS-stimulated IL-1beta production preincubated for 30 mins followed by LPS addition and measured after 24 hrs by ELISA; assay type: functional, cell-based; method in brief: as §1
RAW264.7 [12] = test: Anti-inflammatory activity against mouse RAW264.7 cells assessed as inhibition of LPS-stimulated IL-1beta production preincubated for 30 mins followed by LPS addition and measured after 24 hrs by ELISA; assay type: functional, cell-based; method in brief: as §1
RAW264.7 [13] = test: Anti-inflammatory activity against mouse RAW264.7 cells assessed as inhibition of LPS-stimulated TNFalpha production preincubated for 30 mins followed by LPS addition and measured after 24 hrs by ELISA; assay type: functional, cell-based; method in brief: as §1

## CC1=C(C=O)C(C)(C)[C@H](CC[C@H]2CC[C@]3(OC2)O[C@@]2(O)CC[C@]3(C)OC2(C)C)CC1
THP-1 [1]
  inhibition: Dose-dependent effect
THP-1 [2]
  inhibition at 20 µM: 99.3%
RAW264.7 [3]
  inhibition at 20 µM: 70.9%
RAW264.7 [4]
  inhibition at 20 µM: 92.5%
THP-1 [5]
  inhibition at 20 µM: 99.9%
THP-1 [6]
  inhibition: Dose-dependent effect
RAW264.7 [7]
  inhibition at 20 µM: 94.3%
[8]
  viability: 60%
RAW264.7 [9]
  IC50: 80 nM
RAW264.7 [10]
  inhibition: Dose-dependent effect
THP-1 [11]
  inhibition: Dose-dependent effect
RAW264.7 [12]
  inhibition: Dose-dependent effect
RAW264.7 [13]
  inhibition: Dose-dependent effect

## C=C1CC[C@@H](CCO)C(C)(C)[C@H]1C/C=C1/C(=O)OC[C@@H]1O
RAW264.7 [9]
  IC50: 16200 nM

## CC(C)C[C@@H](C=O)NC(=O)[C@H](CC(C)C)NC(=O)[C@H](CC(C)C)NC(=O)OCc1ccccc1 [MG-132] (Cbz-Leu-Leu-Leu-aldehyde)
RAW264.7 [9]
  IC50: 160 nM
